Active and inactive are the calls of the source. No cut-off for these calls is given here.
Assays:
[1] = test system: Human alphaherpesvirus 1; assay: Antiviral activity against HSV1 CL101 infected in African green monkey Vero cells assessed as plaque forming unit at 200 uM after 40 hrs relative to control; assay type: functional; settings: Human alphaherpesvirus 1, CL101, Vero
Summary of the method: (§1)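 After 1 h adsorption at 37 °C, the inoculum was removed and cells washed with PBS. Compound was added in serum-supplemented medium and cultures incubated 40 h at 37 °C. Virus was released by one freeze–thaw and titrated by plaque assay on Vero cells. Percent inhibition was pfu relative to drug-free cultures.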

[2] = test system: Vero; assay: Cytotoxicity against African green monkey Vero cells at 200 uM after 3 days by haemocytometry; assay type: cell-based; settings: chlorocebus sabaeus, 72 h
[3] = test system: CCRF S-180; assay: Cytotoxicity against mouse S180 cells at 200 uM after 18 to 42 hrs relative to control; assay type: functional, cell-based
Summary of the method: (§2)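 Mouse sarcoma 180 suspension cultures in Fischer's medium with 10% horse serum, 37 °C, humidified 5% CO2 (generation time ~18 h). Compound was added to exponential-phase cells at ~2 × 10⁴ cells/mL. Increase in cell number was measured after 18 and 42 h. Percent inhibition was calculated relative to drug-free control.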

[4] = test system: Human alphaherpesvirus 1; assay: Antiviral activity against HSV1 CL101 infected in African green monkey Vero cells assessed as plaque forming unit at 400 uM after 40 hrs relative to control; assay type: functional; settings: Human alphaherpesvirus 1, CL101, Vero; summary of the method: as §1
[5] = (§3) Cytotoxicity against African green monkey Vero cells at 400 uM after 3 days by haemocytometry; assay type: cell-based; settings: chlorocebus sabaeus, Vero cells; read-out: INH
Summary of the method: (§4)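 Uninfected Vero cells were seeded at 0.1 confluency in Dulbecco's medium with 10% fetal calf serum and incubated 1 day at 37 °C in 5% CO2. Compound was then added in growth medium. Duplicate flasks were harvested at once and then daily for 3 days by trypsin (0.125%)/EDTA (0.02%) for 15 min at 37 °C, dispersed, and stained with trypan blue. Cells were counted by haemocytometer.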

[6] = test system: CCRF S-180; assay: Cytotoxicity against mouse S180 cells at 400 uM after 18 to 42 hrs relative to control; assay type: functional; summary of the method: as §2
[7] = Cytotoxicity against African green monkey Vero cells at 0.1 uM after 3 days by haemocytometry; assay type: cell-based; settings: chlorocebus sabaeus, read-out: INH; summary of the method: as §4
[8] = test system: Vero; assay: Cytotoxicity against African green monkey Vero cells at 0.01 uM after 3 days by haemocytometry; assay type: cell-based; settings: chlorocebus sabaeus, 72 h; summary of the method: as §4
[9] = test system: CCRF S-180; assay: Cytotoxicity against mouse S180 cells at 0.1 uM after 18 to 42 hrs relative to control; assay type: functional; summary of the method: as §2
[10] = test system: CCRF S-180; assay: Cytotoxicity against mouse S180 cells at 0.01 after 18 to 42 hrs relative to control; assay type: functional; summary of the method: as §2
[11] = test system: Vero; assay: as §3; assay type: cell-based; settings: chlorocebus sabaeus, vero, 72 h, 400 µM; summary of the method: as §4
[12] = test system: Vero; assay: Cytotoxicity against African green monkey Vero cells at 1600 uM after 3 days by haemocytometry; assay type: cell-based; settings: chlorocebus sabaeus, 72 h; summary of the method: as §4
[13] = test system: CCRF S-180; assay: Cytotoxicity against mouse S180 cells at 1600 uM after 18 to 42 hrs relative to control; assay type: functional, cell-based; summary of the method: as §2
[14] = test system: Human alphaherpesvirus 1; assay: Antiviral activity against HSV1 CL101 infected in African green monkey Vero cells assessed as plaque forming unit at 1 uM after 40 hrs relative to control; assay type: functional, organism-based; summary of the method: as §1
[15] = test system: Vero; assay: Cytotoxicity against African green monkey Vero cells at 1 uM after 3 days by haemocytometry; assay type: cell-based; settings: chlorocebus sabaeus, 72 h; summary of the method: as §4
[16] = test system: CCRF S-180; assay: Cytotoxicity against mouse S180 cells at 1 uM after 18 to 42 hrs relative to control; assay type: functional; summary of the method: as §2
[17] = test system: Human alphaherpesvirus 1; assay: Antiviral activity against HSV1 CL101 infected in African green monkey Vero cells assessed as plaque forming unit at 50 uM after 40 hrs relative to control; assay type: functional; settings: Human alphaherpesvirus 1, CL101, Vero; summary of the method: as §1
[18] = test system: Vero; assay: (§5) Cytotoxicity against African green monkey Vero cells at 50 uM after 3 days by haemocytometry; assay type: cell-based; settings: chlorocebus sabaeus, vero, 72 h, 50 µM; summary of the method: as §4
[19] = test system: Vero; assay: Cytotoxicity against African green monkey Vero cells at 800 uM after 3 days by haemocytometry; assay type: cell-based; settings: chlorocebus sabaeus, 72 h; summary of the method: as §4
[20] = as §5; assay type: cell-based; settings: chlorocebus sabaeus, Vero cells; read-out: INH; summary of the method: as §4
[21] = test system: CCRF S-180; assay: Cytotoxicity against mouse S180 cells at 50 uM after 18 to 42 hrs relative to control; assay type: functional; summary of the method: as §2

NC[C@H]1O[C@@H](n2cc(Br)c(O)nc2=O)C[C@@H]1O
inhibition at 200 µM [1]: 86.2%
Activity [2]: Non-toxic
inhibition [3]: inactive

[N-]=[N+]=NC[C@H]1O[C@@H](n2cc(F)c(O)nc2=O)C[C@@H]1O
inhibition at 400 µM [4]: 5%
cytotoxicity at 72 h, 400 µM [5]: 100%
inhibition at 400 µM [6]: 100%

O=c1[nH]c(=O)n([C@H]2C[C@H](O)[C@@H](CO)O2)cc1F [FLOXURIDINE]
inhibition at 400 µM [4]: 84.3%
cytotoxicity at 72 h, 400 µM [5]: 100%
cytotoxicity at 72 h, 0.1 µM [7]: 100%
Activity [8]: Non-toxic
inhibition at 400 µM [6]: 100%
inhibition at 0.1 µM [9]: 100%
inhibition (INH) [10]: 100%

NC[C@H]1O[C@@H](n2cc(Cl)c(O)nc2=O)C[C@@H]1O
inhibition at 400 µM [4]: 74.3%
Activity [11]: Non-toxic
inhibition [6]: inactive

NC[C@H]1O[C@@H](n2cc(I)c(N)nc2=O)C[C@@H]1O
inhibition at 400 µM [4]: 92.8%
Activity [11]: Non-toxic
Activity [12]: Non-toxic
inhibition [6]: inactive
inhibition [13]: inactive

[N-]=[N+]=NC[C@H]1O[C@@H](n2cc(I)c(N)nc2=O)C[C@@H]1O
inhibition at 200 µM [1]: 37.5%
Activity [2]: Non-toxic
inhibition [3]: inactive

NC[C@H]1O[C@@H](n2cc(F)c(=O)[nH]c2=O)C[C@@H]1O
inhibition at 400 µM [4]: 85.6%
inhibition [14]: inactive
cytotoxicity at 72 h, 400 µM [5]: 100%
Activity [15]: Non-toxic
inhibition at 400 µM [6]: 100%
inhibition at 1 µM [16]: 100%

Nc1nc(=O)n([C@H]2C[C@H](O)[C@@H](CO)O2)cc1I [IBACITABINE]
inhibition at 50 µM [17]: 99.5%
Activity [18]: Non-toxic
Activity [19]: Non-toxic

O=c1[nH]c(=O)n([C@H]2C[C@H](O)[C@@H](CO)O2)cc1I [IDOXURIDINE]
inhibition at 50 µM [17]: 99.5%
cytotoxicity at 72 h, 50 µM [20]: 100%
inhibition at 50 µM [21]: 100%

— ChEMBL document CHEMBL3243955, “A novel synthesis and biological activity of several 5-halo-5'-amino analogues of deoxyribopyrimidine nucleosides” (J Med Chem, 1978)
